# Results collected from several papers.
# Target: Interleukin-1 receptor-associated kinase 1 (IRAK1, Homo sapiens, UniProt P51617)
SMILES,test,setting,endpoint,result
CO[C@@H]1[C@H](N(C)C(=O)c2ccccc2)C[C@H]2O[C@]1(C)n1c3ccccc3c3c4c(c5c6ccccc6n2c5c31)C(=O)NC4,"enzyme activity, inhibitor",1 µM,inhibition,19%
C[C@H]1CC[C@H](n2c3cnccc3c3cnc(Nc4ccc5c(n4)CCN(C(=O)CO)C5)nc32)CC1,cell-free assay,1 µM,remaining signal,23%
C1=C/COCc2cc(ccc2OCCN2CCCC2)Nc2nccc(n2)-c2cccc(c2)COC/1,binding,0.1 µM,remaining binding,0%
Cc1ccc(NC(=O)c2ccnc(C(F)(F)F)c2)cc1-c1cc(OCCO)nc(N2CCOCC2)c1,binding,1 µM,remaining binding,100%
COc1ccc2oc(-c3ccc4nc(N)oc4c3)c/c(=N\c3ccccc3NC(=O)CCN)c2c1,binding,1 µM,remaining binding,102%
CCCCC(=O)Nc1ccc(-c2ccc3ncn(CCC)c(=O)c3c2)cn1,"binding, competition with immobilised ligand",0.5 µM,remaining binding,75%
C=CC(=O)N1CCC([C@@H]2CCNc3c(C(N)=O)c(-c4ccc(Oc5ccccc5)cc4)nn32)CC1,"enzyme activity, inhibitor",1 µM,inhibition,0%
C#Cc1cc(-c2cc(Nc3nc(N[C@@H](C)c4ccc(F)cn4)ncc3Cl)n[nH]2)ccc1C=O,"enzyme activity, inhibitor",0.2 µM,inhibition,10.8%
Cc1cc(O)c(-c2ccc([C@@H](C)CN(C)C)cc2)c2c1[nH]c(=O)c1sccc12,"enzyme activity, inhibitor",0.1 µM,inhibition,-2.56%
